Tests used:
[1] = target: T1, Neuronal acetylcholine receptor; alpha4/beta2 (Homo sapiens, UniProt P17787+P43681); assay: Displacement of [3H]-epibatidine from wild type human alpha4beta2 nAChR transfected in human Hela cell membranes preincubated for 5 mins followed by [3H]-epibatidine addition and measured after overnight incubation by liquid scintillation beta counter analysis
Summary of the method: (§1)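 HeLa cells were transiently transfected (JetPEI) with 7.5 μg each of α4 and β2 (wild-type or mutant) cDNA and harvested after 24 h. Membranes were pre-exposed to compounds for 5 min, then incubated overnight at 4 °C with 0.1 nM [3H]epibatidine, filtered and counted by β scintillation. Ki came from the Cheng–Prusoff equation, three independent experiments in duplicate.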

[2] = Agonist activity at human alpha4beta2 S108A mutant transfected in rat GH4-C1 cells at holding potential of -70 mV by whole cell patch clamp electrophysiology method; assay type: cell-based
Summary of the method: (§2)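 GH4C1 cells were transiently transfected by magnetofection with 0.5 μg of each human subunit cDNA (wild-type or S108A α4β2; α3β4). Whole-cell currents were recorded in HEPES-buffered saline at pH 7.3, with CsCl/BAPTA pipettes and fast perfusion of agonist. Concentrations were applied sequentially, and peak currents were normalized to 100 μM ACh on the same cell. EC50, Imax and Hill coefficient came from a Hill-equation fit.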

[3] = Selectivity index, ratio of Ki for displacement of [3H]-Epibatidine from wild type human alpha4beta2 nAChR transfected in Hela cell membrane to Ki for displacement of [3H]-Epibatidine from human alpha4beta2 nAChR S108A mutant transfected in Hela cell membrane; assay type: cell membranes; summary of the method: as §1
[4] = target: T1, Neuronal acetylcholine receptor; alpha4/beta2; assay: Agonist activity at wild type human alpha4beta2 transfected in rat GH4-C1 cells at holding potential of -70 mV by whole cell patch clamp electrophysiology method; assay type: cell-based; summary of the method: as §2
[5] = target: T1, Neuronal acetylcholine receptor; alpha4/beta2; assay: Partial agonist activity at wild type human alpha4beta2 transfected in rat GH4-C1 cells assessed as maximum response at holding potential of -70 mV by whole cell patch clamp electrophysiology method relative to ACh; assay type: cell-based; summary of the method: as §2
[6] = Displacement of [3H]-epibatidine from human alpha4beta2 nAChR S108A mutant transfected in human Hela cell membranes preincubated for 5 mins followed by [3H]-Epibatidine addition and measured after overnight incubation by liquid scintillation beta counter analysis; summary of the method: as §1
[7] = target: T1, Neuronal acetylcholine receptor; alpha4/beta2; assay: Partial agonist activity at human alpha4beta2 transfected in rat GH4-C1 cells assessed as maximum response at holding potential of -70 mV by whole cell patch clamp electrophysiology method relative to ACh; assay type: cell-based; summary of the method: as §2
[8] = target: Neuronal acetylcholine receptor subunit alpha-7 (Rattus norvegicus, UniProt Q05941); assay: Displacement of [125I]alpha-bungarotoxin from alpha7nAChR in rat hippocampus membranes preincubated for 5 mins followed by [125I]alpha-bungarotoxin addition and measured after overnight incubation by liquid scintillation beta counter analysis; assay type: cell membranes, Membrane
[9] = target: Neuronal acetylcholine receptor; alpha4/beta2 (Rattus norvegicus, UniProt P09483+P12390); assay: Displacement of [3H]-Epibatidine from alpha4beta2 nAChR in rat cerebral cortex membrane preincubated for 5 mins followed by [3H]-Epibatidine addition and measured after overnight incubation by liquid scintillation beta counter analysis; assay type: cell membranes
Summary of the method: (§3)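 Membranes (rat cerebral cortex for α4β2; HEK cells stably transfected with human α3β4) were pre-exposed to rising compound concentrations for 5 min. Samples were filtered on PEI-soaked GFC filters and counted by β scintillation. Nonspecific binding was set with 100 nM epibatidine.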

GH4-C1 = assay: Agonist activity at human alpha4beta2 S108A mutant transfected in rat GH4-C1 cells assessed as maximum response at holding potential of -70 mV by whole cell patch clamp electrophysiology method relative to ACh; assay type: cell-based; summary of the method: as §2
[10] = target: T2, Neuronal acetylcholine receptor; alpha3/beta4 (Homo sapiens, UniProt P30926+P32297); assay: Displacement of [3H]-epibatidine from human alpha3beta4 transfected in HEK293 cell membranes preincubated for 5 mins followed by [3H]-epibatidine addition and measured after overnight incubation by liquid scintillation beta counter analysis; design: species or system Membrane
Summary of the method: as §3, with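 “min. They were then incubated overnight at 4 °C with [3H]epibatidine (0.1 nM for α4β2, 0.25 nM for α3β4).” for “min.”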

[11] = target: T2, Neuronal acetylcholine receptor; alpha3/beta4; assay: Partial agonist activity at human alpha3beta4 transfected in rat GH4-C1 cells at holding potential of -70 mV by whole cell patch clamp electrophysiology method; assay type: cell-based; summary of the method: as §2
[12] = target: T2, Neuronal acetylcholine receptor; alpha3/beta4; assay: Partial agonist activity at human alpha3beta4 transfected in rat GH4-C1 cells assessed as maximum response at holding potential of -70 mV by whole cell patch clamp electrophysiology method relative to ACh; assay type: cell-based; summary of the method: as §2
[13] = target: T2, Neuronal acetylcholine receptor; alpha3/beta4; assay: Antagonist activity at human alpha3beta4 transfected in rat GH4-C1 cells assessed as inhibition of ACh-induced response at holding potential of -70 mV by whole cell patch clamp electrophysiology method; assay type: cell-based
[14] = target: T1, Neuronal acetylcholine receptor; alpha4/beta2; assay: Partial agonist activity at human alpha4beta2 transfected in rat GH4-C1 cells at holding potential of -70 mV by whole cell patch clamp electrophysiology method; assay type: cell-based; summary of the method: as §2

T1 sequence (P17787 whole entry): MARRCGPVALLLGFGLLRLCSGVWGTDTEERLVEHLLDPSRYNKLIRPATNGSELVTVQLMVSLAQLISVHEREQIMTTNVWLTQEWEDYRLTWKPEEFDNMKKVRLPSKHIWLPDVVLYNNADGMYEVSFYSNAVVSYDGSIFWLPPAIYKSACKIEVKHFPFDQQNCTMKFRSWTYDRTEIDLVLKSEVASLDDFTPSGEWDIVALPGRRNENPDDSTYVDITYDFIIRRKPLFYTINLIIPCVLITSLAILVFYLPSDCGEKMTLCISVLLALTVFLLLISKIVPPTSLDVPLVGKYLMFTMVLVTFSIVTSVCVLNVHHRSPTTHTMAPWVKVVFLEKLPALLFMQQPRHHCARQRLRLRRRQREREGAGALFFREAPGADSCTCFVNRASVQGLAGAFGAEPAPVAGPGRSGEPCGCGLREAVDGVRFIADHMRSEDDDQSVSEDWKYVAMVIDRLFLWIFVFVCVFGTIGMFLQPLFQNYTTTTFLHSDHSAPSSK
T1 sequence (P43681 whole entry): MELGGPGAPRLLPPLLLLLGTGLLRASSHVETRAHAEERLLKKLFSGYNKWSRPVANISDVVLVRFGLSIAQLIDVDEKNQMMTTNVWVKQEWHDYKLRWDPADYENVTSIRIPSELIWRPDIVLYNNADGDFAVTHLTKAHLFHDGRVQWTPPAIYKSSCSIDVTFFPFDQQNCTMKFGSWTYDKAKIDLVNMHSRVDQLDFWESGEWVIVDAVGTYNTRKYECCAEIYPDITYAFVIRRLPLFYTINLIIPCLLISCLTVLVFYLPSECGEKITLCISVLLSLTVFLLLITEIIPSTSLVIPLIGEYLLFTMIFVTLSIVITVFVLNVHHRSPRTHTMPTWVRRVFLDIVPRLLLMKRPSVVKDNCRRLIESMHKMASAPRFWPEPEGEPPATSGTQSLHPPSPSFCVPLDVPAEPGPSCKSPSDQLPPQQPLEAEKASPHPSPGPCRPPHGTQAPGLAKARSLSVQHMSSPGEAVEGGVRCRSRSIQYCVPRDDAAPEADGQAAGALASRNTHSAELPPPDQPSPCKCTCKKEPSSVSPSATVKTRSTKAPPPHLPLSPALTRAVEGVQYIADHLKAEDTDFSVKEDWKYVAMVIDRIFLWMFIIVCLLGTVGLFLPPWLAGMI
Chain of Neuronal acetylcholine receptor; alpha4/beta2 (Rattus norvegicus, UniProt P09483+P12390) (P09483 whole entry): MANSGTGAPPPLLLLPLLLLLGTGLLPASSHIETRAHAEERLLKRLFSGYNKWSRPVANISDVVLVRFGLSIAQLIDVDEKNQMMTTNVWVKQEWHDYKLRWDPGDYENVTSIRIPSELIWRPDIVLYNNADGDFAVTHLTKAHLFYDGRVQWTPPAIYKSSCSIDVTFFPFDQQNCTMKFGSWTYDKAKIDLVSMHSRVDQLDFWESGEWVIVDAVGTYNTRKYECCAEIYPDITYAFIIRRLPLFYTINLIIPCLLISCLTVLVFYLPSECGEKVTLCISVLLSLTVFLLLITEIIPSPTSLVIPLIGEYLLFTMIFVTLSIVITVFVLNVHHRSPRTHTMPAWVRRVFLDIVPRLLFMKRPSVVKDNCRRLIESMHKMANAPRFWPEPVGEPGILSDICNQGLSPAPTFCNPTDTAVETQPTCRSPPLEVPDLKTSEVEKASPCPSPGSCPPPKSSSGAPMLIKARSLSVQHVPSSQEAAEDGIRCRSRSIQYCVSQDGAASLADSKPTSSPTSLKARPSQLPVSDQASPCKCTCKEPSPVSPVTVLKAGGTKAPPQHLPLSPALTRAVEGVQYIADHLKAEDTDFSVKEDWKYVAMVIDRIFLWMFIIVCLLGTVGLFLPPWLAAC
Chain of Neuronal acetylcholine receptor; alpha4/beta2 (Rattus norvegicus, UniProt P09483+P12390) (P12390 whole entry): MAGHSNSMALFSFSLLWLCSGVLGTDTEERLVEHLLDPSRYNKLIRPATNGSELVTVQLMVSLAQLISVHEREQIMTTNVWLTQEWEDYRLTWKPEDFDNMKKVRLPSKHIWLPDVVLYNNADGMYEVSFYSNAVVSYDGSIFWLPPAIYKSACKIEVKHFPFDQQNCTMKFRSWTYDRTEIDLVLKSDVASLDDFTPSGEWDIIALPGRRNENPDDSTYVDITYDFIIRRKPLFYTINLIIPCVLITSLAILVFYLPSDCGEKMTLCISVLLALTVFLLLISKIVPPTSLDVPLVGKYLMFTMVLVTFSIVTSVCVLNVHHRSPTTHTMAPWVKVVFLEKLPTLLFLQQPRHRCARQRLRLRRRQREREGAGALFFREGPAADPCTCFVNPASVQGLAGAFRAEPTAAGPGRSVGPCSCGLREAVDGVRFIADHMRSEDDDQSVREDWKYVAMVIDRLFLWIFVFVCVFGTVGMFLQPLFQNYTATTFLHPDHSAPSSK
Chain of Neuronal acetylcholine receptor subunit alpha-7 (Q05941 whole entry): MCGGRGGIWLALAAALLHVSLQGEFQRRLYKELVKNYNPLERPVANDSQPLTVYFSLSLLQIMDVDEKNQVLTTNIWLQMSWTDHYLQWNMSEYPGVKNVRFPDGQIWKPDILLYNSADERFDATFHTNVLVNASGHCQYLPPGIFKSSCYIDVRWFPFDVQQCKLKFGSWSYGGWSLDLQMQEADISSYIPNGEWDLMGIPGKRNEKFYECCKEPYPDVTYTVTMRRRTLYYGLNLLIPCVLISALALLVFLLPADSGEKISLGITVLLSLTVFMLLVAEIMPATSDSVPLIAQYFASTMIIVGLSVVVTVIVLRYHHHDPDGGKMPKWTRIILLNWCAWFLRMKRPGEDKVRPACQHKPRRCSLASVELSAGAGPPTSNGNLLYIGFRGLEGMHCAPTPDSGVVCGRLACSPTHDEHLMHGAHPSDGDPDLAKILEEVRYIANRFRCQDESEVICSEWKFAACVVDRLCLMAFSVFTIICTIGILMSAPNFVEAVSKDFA
T2 sequence (P30926 whole entry): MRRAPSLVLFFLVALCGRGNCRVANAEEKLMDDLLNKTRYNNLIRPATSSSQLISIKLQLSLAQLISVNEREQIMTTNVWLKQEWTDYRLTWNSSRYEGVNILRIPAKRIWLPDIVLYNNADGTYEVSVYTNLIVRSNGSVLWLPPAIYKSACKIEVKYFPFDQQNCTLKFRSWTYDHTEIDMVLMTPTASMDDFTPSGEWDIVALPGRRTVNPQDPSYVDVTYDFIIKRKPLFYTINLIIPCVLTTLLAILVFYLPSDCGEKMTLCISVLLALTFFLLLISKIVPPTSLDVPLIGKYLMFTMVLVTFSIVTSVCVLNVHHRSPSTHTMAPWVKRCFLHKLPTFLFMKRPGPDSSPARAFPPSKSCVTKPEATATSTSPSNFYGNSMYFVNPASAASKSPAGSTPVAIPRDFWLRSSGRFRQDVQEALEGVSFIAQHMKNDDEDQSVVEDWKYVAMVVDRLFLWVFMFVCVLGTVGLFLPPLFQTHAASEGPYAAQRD
T2 sequence (P32297 whole entry): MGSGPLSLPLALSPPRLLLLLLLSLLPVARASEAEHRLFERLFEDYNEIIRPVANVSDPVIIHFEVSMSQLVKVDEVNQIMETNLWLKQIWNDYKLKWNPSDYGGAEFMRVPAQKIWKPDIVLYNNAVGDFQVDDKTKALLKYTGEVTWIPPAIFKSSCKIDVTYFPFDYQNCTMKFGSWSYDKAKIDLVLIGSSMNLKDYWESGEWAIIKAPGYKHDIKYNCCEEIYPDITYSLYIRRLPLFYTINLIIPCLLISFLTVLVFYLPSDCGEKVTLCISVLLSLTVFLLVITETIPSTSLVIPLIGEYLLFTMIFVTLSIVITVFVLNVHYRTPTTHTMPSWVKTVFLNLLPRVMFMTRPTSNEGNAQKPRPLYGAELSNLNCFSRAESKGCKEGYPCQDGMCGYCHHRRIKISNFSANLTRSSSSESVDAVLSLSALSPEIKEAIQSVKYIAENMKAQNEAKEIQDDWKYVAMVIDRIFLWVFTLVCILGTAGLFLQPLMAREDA

| SMILES | Ki [8] | Ki [9] | Ki [10] | other results |
| --- | --- | --- | --- | --- |
| CN1CCC[C@H]1[C@@H]1COc2ncccc2O1 | 89 µM | 0.41 µM | – | Ki [1]: 0.114 µM; EC50 [2]: 2.6 µM; Ratio Ki [3]: 0.43; EC50 [4]: 2.6 µM; Imax [5]: 26%; Ki [6]: 0.265 µM; Imax [7]: 24.2%; Imax (GH4-C1): 26% |
| CN(C)c1ccc2c(c1)O[C@@H]([C@@H]1CCCN1C)CO2 | > 10 µM | 49 µM | 25 µM | – |
| CN1CCC[C@H]1[C@H]1COc2cc(N)ccc2O1 | > 10 µM | 74 µM | 8.6 µM | – |
| CN1CCC[C@H]1[C@H]1COc2cc(-c3ccccc3)ccc2O1 | 2.1 µM | 92 µM | 5.8 µM | – |
| CN1CCC[C@H]1[C@@H]1COc2cc([N+](=O)[O-])ccc2O1 | 31.5 µM | 46 µM | 15 µM | – |
| CC(=O)Nc1ccc2c(c1)O[C@H]([C@@H]1CCCN1C)CO2 | > 10 µM | 6.5 µM | 1.9 µM | – |
| CN1CCC[C@H]1[C@@H]1COc2ccc(O)cc2O1 | – | – | – | Ki [1]: 0.0067 µM; EC50 [2]: 3.8 µM; Ratio Ki [3]: 5.6; EC50 [4]: 3.8 µM; Ki [6]: 0.0012 µM; Imax (GH4-C1): 29% |
| CN1CCC[C@H]1[C@H]1COc2c(O)cccc2O1 | – | 1.7 µM | > 100 µM | – |
| CN1CCC[C@H]1[C@@H]1COc2c(cccc2[N+](=O)[O-])O1 | – | 12.2 µM | 1.1 µM | – |
| CN1CCC[C@H]1[C@@H]1COc2cc(O)ccc2O1 | 26.8 µM | 50 µM | 1.9 µM | – |
| CN1CCC[C@H]1[C@H]1COc2ccc(O)cc2O1 | – | – | 0.7 µM | – |
| CN1CCC[C@H]1[C@@H]1COc2ccccc2O1 | – | – | – | Ki [1]: 1.17 µM; Ratio Ki [3]: 1.29; Ki [6]: 0.912 µM |
| CN1CCC[C@H]1[C@@H]1COc2ccc([N+](=O)[O-])cc2O1 | 10.4 µM | 14 µM | 4.5 µM | – |
| CN1CCC[C@H]1[C@H]1COc2c(cccc2-c2ccccc2)O1 | 50 µM | 7.3 µM | 5.3 µM | – |
| CN1CCC[C@H]1[C@H]1COc2cc(O)ccc2O1 | 10.5 µM | 71 µM | 6 µM | – |
| CN1CCC[C@H]1[C@@H]1COc2c(N)cccc2O1 | 109 µM | 7.1 µM | 3.9 µM | – |
| CN1CCC[C@H]1[C@@H]1COc2c(O)cccc2O1 | – | 0.55 µM | 3.9 µM | – |
| CN1CCC[C@H]1[C@H]1COc2ccc(N)cc2O1 | 19.1 µM | 0.14 µM | 0.18 µM | – |
| CN1CCC[C@H]1[C@@H]1COc2c(cccc2-c2ccccc2)O1 | 45.5 µM | 0.64 µM | 2.7 µM | – |
| CN1CCC[C@H]1[C@H]1COc2ccc([N+](=O)[O-])cc2O1 | 42.2 µM | 33 µM | 2.1 µM | – |
| CN1CCC[C@H]1[C@H]1COc2c(N)cccc2O1 | 44.5 µM | 0.131 µM | 13 µM | Ki [1]: 0.373 µM; EC50 [2]: 2.4 µM; EC50 [11]: 8.7 µM; Ratio Ki [3]: 2.4; EC50 [4]: 2.4 µM; Imax [12]: 38.2%; Imax [5]: 31%; Ki [6]: 0.156 µM; IC50 [13]: 54.6 µM; Imax [7]: 21.8%; Imax (GH4-C1): 31%; EC50 [14]: 0.005 µM |
| CN1CCC[C@H]1[C@H]1COc2cc([N+](=O)[O-])ccc2O1 | 13.5 µM | > 100 µM | 4.8 µM | – |
| CN(C)c1ccc2c(c1)O[C@H]([C@@H]1CCCN1C)CO2 | – | 147 µM | 2.2 µM | – |
| CN1CCC[C@H]1[C@@H]1COc2ccc(N)cc2O1 | 2.6 µM | 0.022 µM | 0.019 µM | Ki [1]: 0.046 µM; EC50 [11]: 19 µM; Ratio Ki [3]: 7.7; Imax [12]: 24%; Ki [6]: 0.006 µM; Imax [7]: 36%; EC50 [14]: 14 µM |
| CN1CCC[C@H]1[C@@H]1COc2cc(-c3ccccc3)ccc2O1 | 8.1 µM | 59 µM | 5.4 µM | – |
| CN1CCC[C@H]1[C@@H]1COc2cc(N)ccc2O1 | – | 86 µM | 3.5 µM | – |
| CC(=O)Nc1ccc2c(c1)O[C@@H]([C@@H]1CCCN1C)CO2 | – | 46 µM | 8.7 µM | – |
| CN1CCC[C@H]1[C@H]1COc2c(cccc2[N+](=O)[O-])O1 | – | 0.335 µM | 6.7 µM | – |

From ChEMBL document CHEMBL4673370, “Modifications at C(5) of 2-(2-Pyrrolidinyl)-Substituted 1,4-Benzodioxane Elicit Potent α4β2 Nicotinic Acetylcholine Receptor Partial Agonism with High Selectivity over the α3β4 Subtype” (J Med Chem, 2020)
